Assay results reported in article PMC12015351 (Scientific Reports, 2025).

Tests used:
[1] = tested on: SARS-CoV-2 replicon in Calu-3 cells; assay: microbe, parasite or virus in culture; format: cell-based; details: for activity level in presence of Cnd: Calu-3, specific dose of Cnd (candesartan)
[2] = tested on: 3CLpro; details: FRET-based enzymatic assay; cited from earlier work
[3] = target: 3CL Protease (SARS-CoV-2) (Severe acute respiratory syndrome coronavirus 2, UniProt P0DTD1); assay: biochemical; details: read-out: inhibition of in vitro protease activity
[4] = tested on: SARS-CoV-2 replicon in Caco-2 cells; format: cell-based; details: for activity level in presence of Cnd: Caco-2, specific dose of Cnd (candesartan)
[5] = tested on: SARS-CoV-2-induced cytopathic effects in Vero E6; details: live virus; cited from earlier work
[6] = tested on: 3CLpro; details: read-out: IC50 on 3CLpro activity; cited from earlier work
[7] = tested on: SARS-CoV-2-induced cytopathic effects in human A549 cells (A549/ACE2); details: live virus; cited from earlier work
[8] = tested on: Calu-3 cells; assay: Cell viability assay, xCelligence RTCA-DP, Calu-3; format: cell-based, human
[9] = tested on: Caco-2 cells; assay: Cell viability assay, xCelligence RTCA-DP, Caco-2; format: cell-based, human; details: 50 µM
Method in brief: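 Impedance-based real-time cell index monitoring. Seeding in e-plates: 15 × 10³ cells/well for Calu-3, 10 × 10³ for Caco-2. Plates rested 20 min at room temperature, then held at 37 °C, 5% CO2. After 24 h, medium replaced with test compound at 50, 10, 2 or 0.4 µM; 2 replicates per line. Readings every 15 min for 72 h; ~100 h curves compared with control.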

[10] = tested on: SARS-CoV-2 growth in lung cells; details: cited from earlier work
[11] = tested on: SARS-CoV-2; details: mouse models; cited from earlier work
[12] = person with VITT after ChAdOx1-S vaccine; cited from earlier work

CCOc1nc2cccc(C(=O)O)c2n1Cc1ccc(-c2ccccc2-c2nnn[nH]2)cc1 [Cnd, Candesartan]
IC50 range in words, Calu-3 [1]: sub-micromolar range | inhibitory activity on 3CLpro [2]: did not confirm | inhibition at 50 µM [3]: ≥ 50% | IC50 range in words, Caco-2 [4]: sub-micromolar range

CC1(C)O[C@@H]2C[C@H]3[C@@H]4C[C@H](F)C5=CC(=O)C=C[C@]5(C)[C@@]4(F)[C@@H](O)C[C@]3(C)[C@]2(C(=O)CO)O1 [Drug B2, Fluocinolone]
inhibition at 50 µM [3]: ≥ 50%

CC(=O)OCC(=O)[C@@]12OC3(CCCC3)O[C@@H]1C[C@H]1[C@@H]3CCC4=CC(=O)C=C[C@]4(C)[C@@]3(F)[C@@H](O)C[C@@]12C [Drug B5, Amcinonide]
IC50 ([1]; Severe acute respiratory syndrome coronavirus 2, Calu-3, read-out: IC50 (µM) in Calu-3 cells): 2 to 5 µM | inhibition at 50 µM [3]: ≥ 50% | activity level in presence of Cnd [4]: activity at the nanomolar (nM) level

CC1(C)O[C@@H]2C[C@H]3[C@@H]4CCC5=CC(=O)C=C[C@]5(C)[C@H]4[C@@H](O)C[C@]3(C)[C@]2(C(=O)CO)O1 [Drug B7, Desonide]
inhibition at 50 µM [3]: ≥ 50%

CC(=O)[C@@]1(O)CC[C@H]2[C@@H]3C[C@H](C)C4=CC(=O)C=C[C@]4(C)[C@@]3(F)[C@@H](O)C[C@@]21C [Drug B9, Fluorometholone]
inhibition at 50 µM [3]: ≥ 50%

O=c1[nH]c2ccccc2n1C1CCN(CCCC(c2ccc(F)cc2)c2ccc(F)cc2)CC1 [Drug B11, Pimozide]
activity level in presence of Cnd [1]: activity at the nanomolar (nM) level | inhibition of SARS-CoV-2-induced cytopathic effects [5]: significant inhibition | IC50 [6]: 42.5 µM | inhibition at 50 µM [3]: ≥ 50% | inhibition of SARS-CoV-2-induced cytopathic effects [7]: significant inhibition | activity level in presence of Cnd [4]: activity at the nanomolar (nM) level | effect on cell proliferation (cell index) ([8]; 50 µM): reduced cell proliferation

CC(C)C(=O)OCC(=O)[C@@]12O[C@H](C3CCCCC3)O[C@@H]1C[C@H]1[C@@H]3CCC4=CC(=O)C=C[C@]4(C)[C@H]3[C@@H](O)C[C@@]12C [Drug B12, Ciclesonide]
effect on cell proliferation (cell index) [9]: toxic effects | effect on cell proliferation (cell index) ([8]; 50 µM): reduced cell proliferation

COc1ccc2c(O[C@@H]3C[C@H]4C(=O)N[C@]5(C(=O)NS(=O)(=O)C6CC6)C[C@H]5/C=C\CCCCN(C)C(=O)[C@@H]4C3)cc(-c3nc(C(C)C)cs3)nc2c1C [Drug B18, Simeprevir]
effect on cell proliferation (cell index) [9]: toxic effects

Cc1c(O)cccc1C(=O)N[C@@H](CSc1ccccc1)[C@H](O)CN1C[C@H]2CCCC[C@H]2C[C@H]1C(=O)NC(C)(C)C [Drug B21, Nelfinavir]
inhibition at 50 µM [3]: ≥ 50%

Cc1ccc(NC(=O)C2(c3ccc4c(c3)OC(F)(F)O4)CC2)nc1-c1cccc(C(=O)O)c1 [Drug B22, Lumacaftor]
IC50 range in words, Calu-3 [1]: sub-micromolar range | SARS-CoV-2 growth [10]: inhibit SARS-CoV-2 growth | SARS-CoV-2 growth [11]: inhibit SARS-CoV-2 growth | inhibition at 50 µM [3]: ≥ 50% | IC50 range in words, Caco-2 [4]: sub-micromolar range | activity level in presence of Cnd [4]: activity at the nanomolar (nM) level

C[C@@H]1CCO[C@H]2Cn3cc(C(=O)NCc4ccc(F)cc4F)c(=O)c(O)c3C(=O)N12 [Drug B23, Dolutegravir]
inhibition at 50 µM [3]: ≥ 50%

NC(=O)C(c1ccccc1)(c1ccccc1)[C@@H]1CCN(CCc2ccc3c(c2)CCO3)C1 [Drug B25, Darifenacin]
effect on cell proliferation (cell index) ([8]; 25 µM, after a certain period): reduced cell proliferation | effect on cell proliferation (cell index) ([8]; 50 µM): reduced cell proliferation

CC1=NN(c2ccc(C)c(C)c2)C(=O)/C1=N\Nc1cccc(-c2cccc(C(=O)O)c2)c1O [Elt, Eltrombopag]
activity level in presence of Cnd [1]: activity at the nanomolar (nM) level | inhibition at 50 µM [3]: ≥ 50% | effect on cell proliferation (cell index) [9]: toxic effects | platelet levels [12]: normalized | activity level in presence of Cnd [4]: activity at the nanomolar (nM) level | effect on cell proliferation (cell index) ([8]; 50 µM): reduced cell proliferation

CC(C)COCC(CN(Cc1ccccc1)c1ccccc1)N1CCCC1 (stereo not shown) [bepridil]
inhibition of SARS-CoV-2-induced cytopathic effects [5]: significant inhibition | inhibition of SARS-CoV-2-induced cytopathic effects [7]: significant inhibition

CC(C)(C)c1cc(C(C)(C)C)c(NC(=O)c2c[nH]c3ccccc3c2=O)cc1O [ivacaftor]
SARS-CoV-2 growth [10]: inhibit SARS-CoV-2 growth | SARS-CoV-2 growth [11]: inhibit SARS-CoV-2 growth
